Compounds with a hit are over-represented: about 4.1% of the library has one in this group of screens.
KCC2 mod – KCC2 (human) Cl- transport modulation. KCC2 cells, thallium flux FluoZin-2 fluorescence. B-score of Tl+ flux slope (higher = more flux/activation; lower = inhibition) at 10 µM. 190,000 compounds, 2.2% hits. AID 1456;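 active means thallium flux slope and its plate-corrected score both differing from the plate sample mean at a set confidence after two filtering rounds, in either direction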;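 further: slope of fluorescence scaled to starting intensity during 10 to 20 s after thallium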
KCNQ1 block – inhibitors of human KCNQ1 potassium channel | P51787 | CHO-K1 KCNQ1, FluxOR thallium flux fluorescence; hits give high values | B-score at 10 µM | 310,000 compounds, 1.3% hits;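 active means compounds whose thallium flux B-score, printed positive for inhibition, exceeds three library SD while starting fluorescence stays within three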;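 further: channel opened by potassium depolarization with thallium stimulus after 20 min compound exposure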
KCNQ1 act – human KCNQ1 channel potentiation or activation. P51787. CHO-K1 KCNQ1, thallium flux FluxOR fluorescence; hits give high values. B-score at 10 µM. 310,000 compounds, 0.35% hits. AID 2648;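 active means fluorescence ratio B-score, a plate-corrected score, at least three library SD, with initial intensity B-score within 5 SD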
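Schedule – 37 °C overnight plating, 90-min dark dye load, 20-min compound pretreatment · System – stable KCNQ1 CHO-K1 line · Probe or stimulus – thallium- and potassium-containing depolarizing buffer · Measured by – kinetic FluxOR fluorescence, 10 s baseline plus 110 s post-stimulus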
KCNK3 inh – human KCNK3 channel inhibition, primary screen | O14649 | CHO-KCNK3 thallium flux, FluxOR fluorescence; hits give low values | B-score at 10 µM | 340,000 compounds, 0.84% hits | AID 602410;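 active means B-score under library mean minus 4 SD, starting fluorescence ratio at most library mean plus 5 SD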;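 further: more negative B-score means stronger inhibition of thallium flux through KCNK3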
KCNK9 block – human KCNK9 channel inhibition | HEK293 KCNK9, FluxOR thallium flux fluorescence; hits give low values | Q9NPC2 | 310,000 compounds, 1.2% hits | B-score at 10 µM;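 active means ratio B-score over 3 SD below the library mean, with starting fluorescence within 5 SD of its mean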;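 further: negative B-score means less thallium flux so channel inhibition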
hERG rescue – compounds protecting human hERG from proarrhythmic drug block; CHO-hERG, FluxOR thallium flux, dofetilide IC70 present; activation (rescue from dofetilide block), less the hit threshold, % at 10 µM; 310,000 compounds, 0.51% hits;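 active means activation above the mean of controls blocked by dofetilide plus 5 SD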;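 further: thallium influx through hERG after potassium depolarization seen as dye fluorescence rise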
Target sequence (Q12809 whole entry, looked up): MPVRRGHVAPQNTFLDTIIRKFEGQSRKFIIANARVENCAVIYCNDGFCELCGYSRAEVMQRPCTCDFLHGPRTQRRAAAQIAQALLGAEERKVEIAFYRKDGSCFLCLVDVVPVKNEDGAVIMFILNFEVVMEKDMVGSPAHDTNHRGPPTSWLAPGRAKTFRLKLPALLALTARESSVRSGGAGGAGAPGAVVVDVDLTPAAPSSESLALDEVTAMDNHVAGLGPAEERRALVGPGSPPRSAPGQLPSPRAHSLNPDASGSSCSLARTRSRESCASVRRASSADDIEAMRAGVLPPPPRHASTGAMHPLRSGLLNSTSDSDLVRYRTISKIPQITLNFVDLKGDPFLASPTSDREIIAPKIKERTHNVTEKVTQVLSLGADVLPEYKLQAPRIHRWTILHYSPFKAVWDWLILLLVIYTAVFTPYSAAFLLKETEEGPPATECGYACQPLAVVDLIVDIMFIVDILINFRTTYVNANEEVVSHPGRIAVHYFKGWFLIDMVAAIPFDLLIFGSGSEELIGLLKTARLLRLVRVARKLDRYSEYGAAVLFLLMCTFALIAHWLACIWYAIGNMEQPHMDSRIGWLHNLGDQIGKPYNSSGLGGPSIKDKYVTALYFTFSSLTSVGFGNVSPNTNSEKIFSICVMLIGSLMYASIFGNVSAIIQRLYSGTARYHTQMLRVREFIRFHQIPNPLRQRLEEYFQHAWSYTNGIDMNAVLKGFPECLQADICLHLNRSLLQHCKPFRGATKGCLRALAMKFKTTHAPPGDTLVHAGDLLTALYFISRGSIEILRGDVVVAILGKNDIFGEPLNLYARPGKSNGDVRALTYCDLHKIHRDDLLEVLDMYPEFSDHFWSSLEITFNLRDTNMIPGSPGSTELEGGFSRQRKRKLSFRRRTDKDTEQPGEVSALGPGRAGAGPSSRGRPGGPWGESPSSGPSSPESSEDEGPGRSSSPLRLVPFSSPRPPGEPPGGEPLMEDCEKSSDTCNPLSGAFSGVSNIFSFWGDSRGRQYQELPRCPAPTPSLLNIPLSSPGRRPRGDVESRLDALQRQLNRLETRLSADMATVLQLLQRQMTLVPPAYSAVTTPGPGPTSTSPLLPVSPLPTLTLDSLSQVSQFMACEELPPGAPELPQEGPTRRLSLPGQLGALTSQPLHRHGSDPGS
KCNK9 block conf – confirmation of human KCNK9 potassium channel inhibitors | shares compounds with KCNK9 block | HEK293 KCNK9 cells, FluxOR thallium flux fluorescence | inhibition, % at 10 µM | 4,900 compounds, 43% hits | AID 492992;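 active means thallium signal inhibited by more than 5 SD of the compound-free buffer control wells, on both duplicate plates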;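 further: 0% = assay buffer control wells without compound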
Kir2-1 spec – selectivity of KCNK9 modulators against mouse Kir2.1; shares compounds with KCNK9 block; Kir2.1 cells, FluxOR thallium flux fluorescence; inhibition, % at 10 µM; 4,900 compounds, 4% hits; AID 492993;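 active means thallium signal drop more than 5 SD beyond the mean of the no-compound control wells, seen in both duplicate plates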;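 further: signal is fluorescence rise after thallium addition divided by baseline fluorescence; plate controls were assay buffer only for no effect and full block by chlorpromazine control for full effect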
HEK293 Tl ctr – second check of KCNK9 modulator effects in non-induced HEK293 cells; shares compounds with KCNK9 block; FluxOR thallium flux; inhibition, % at 10 µM; 4,900 compounds, 40% hits; AID 492997;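 active means thallium signal drop beyond 5 SD of the untreated control mean, on both duplicate plates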;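 further: plate controls were buffer only IC0 wells for no effect and SID17386958 at its maximal inhibitory level for full effect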
An asterisk follows results filed as active; i = inactive; · = no result given.

SMILES | KCC2 mod | KCNQ1 block | KCNQ1 act | KCNK3 inh | KCNK9 block | hERG rescue | KCNK9 block conf | Kir2-1 spec | HEK293 Tl ctr
COc1ccc(Br)cc1C(=O)Nc1ccccc1-c1ccccc1 | 0.56 | i | i | i | -9.95* | -3.2 | 52.0%* | i | 42.0%*
CC(NCc1cccnc1)c1ccccc1 (centres undefined) | · | i | i | i | i | -10.8 | · | · | ·
COc1cccc(CN2CCN(C(=O)c3cc(-c4ccncc4)nc4ccc(C)cc34)CC2)c1 | · | i | i | i | i | -36.0 | · | · | ·
Clc1ccc(N(CC2CO2)CC2CO2)cc1 (centres undefined) | · | · | · | i | · | · | · | · | ·
COc1cc(C(C)=O)ccc1OCC(=O)OC(C)C(=O)c1ccc(F)cc1 (centres undefined) | · | · | · | i | · | · | · | · | ·
O=C(Nc1ncc(Cc2ccccc2)s1)c1cccs1 | -0.676 | i | i | i | i | -6.9 | · | · | ·
Cn1nc(C(F)(F)F)c(/C=N/OC(=O)c2ccccc2Cl)c1SCc1ccccc1Cl | 0.528 | i | i | i | -10.2* | -13.9 | 44.5%* | i | 36.0%*
COc1ccccc1C(=O)Oc1ccc2ccc(=O)oc2c1 | · | i | i | i | i | -5.6 | · | · | ·
CC1=C(C(=O)N2CCCC(N3CCN(c4cccc(C(F)(F)F)c4)CC3)C2)OCCO1 (centres undefined) | · | i | i | i | i | -10.2 | i | i | i
O=C(NCc1ccccc1)c1onc(CSc2ccccc2)c1C(=O)NCc1ccccc1 | · | i | i | i | i | -8.3 | i | i | i
Cc1nn(-c2ccccc2)c(N)c1Sc1ccc([N+](=O)[O-])cc1 | -0.638 | i | i | i | -13.1* | -16.3 | 73.0%* | i | 33.5%*
CCOc1ccc(N2CC(C(=O)NC3CCCC3)CC2=O)cc1 (centres undefined) | · | i | i | i | i | -6.9 | · | · | ·
Cc1ccc(C)c(OCC(=O)Nc2ccc(C(=O)O)cc2NC(=O)COc2cc(C)ccc2C)c1 | · | i | i | i | i | -18.8 | i | i | i
Cc1ccc(C2(c3ccccc3)NC(=O)N(CC(=O)N(C)C3CCS(=O)(=O)C3)C2=O)cc1C (centres undefined) | · | · | · | i | · | · | · | · | ·
Cc1ccc(OCCCCN(C)Cc2ccccc2)c(Br)c1 | 0.379 | i | i | i | i | -13.9 | i | 79.5%* | i
CCC(C(=O)N1CCN(c2cccc(Cl)c2)CC1)c1ccccc1 (centres undefined) | · | i | i | -10.7* | -10.6* | -8.2 | 50.5%* | i | 32.0%*
C/C(=N\NC(=O)COc1ccc(C)cc1C(C)C)c1cc2ccccc2o1 | 0.41 | i | i | i | i | -0.5 | i | i | i
Cc1ccc(C(=O)COC(=O)c2ccccc2NC(=O)c2ccccc2)cc1[N+](=O)[O-] | 0.611 | i | i | i | -8.98* | -4.8 | 49.0%* | i | 36.5%*
CCN1c2ccccc2-c2nc3ccccc3n2C1c1cccs1 (centres undefined) | -2.03 | i | i | i | -9.32* | -7.4 | 59.0%* | i | 61.5%*
O=C(C1CCCN(S(=O)(=O)c2cccc3cccnc23)C1)N1CCc2ccccc21 (centres undefined) | · | i | i | i | i | -12.5 | i | i | i
Cc1ccc(CCc2nnc(SCC(=O)Nc3cccc(Cl)c3)n2-c2ccccc2)o1 | 0.264 | i | i | i | i | -7.9 | i | i | i
COCc1cc(Sc2ccc(Br)cc2)nc(-c2ccccc2)n1 | 1.23 | i | i | i | i | -3.4 | · | · | ·
Cc1ccc(-c2csc3ncn(CC(=O)NCC(c4ccco4)N4CCCC4)c(=O)c23)cc1 (centres undefined) | · | · | · | i | · | · | · | · | ·
CCOc1ccccc1C(=O)Nc1ccc(C(=O)c2ccccc2)cc1 | · | i | i | i | -12.6* | -10.1 | 75.5%* | i | 31.5%*
CCC(C)c1ccc(NC(=O)COc2c(F)c(F)c(C(F)(F)F)c(F)c2F)cc1 (centres undefined) | 0.367 | i | i | i | i | -16.6 | i | i | i
SMILES | KCC2 mod | KCNQ1 block | KCNQ1 act | KCNK3 inh | KCNK9 block | hERG rescue | KCNK9 block conf | Kir2-1 spec | HEK293 Tl ctr
COc1ccc2c(c1)C=C(CN1CCC(CO)(CCc3ccccc3)CC1)CO2 | -1.76 | i | i | i | i | -11.0 | · | · | ·
Cc1ccc(N=C/C(C(=O)C(F)(F)F)=C(\O)c2cccs2)cc1 | 1.24 | i | i | i | i | -11.3 | · | · | ·
COc1cccc(CN2CCN(Cc3cccc(Oc4ccccc4)c3)CC2)c1OC | · | i | i | i | i | -10.5 | i | i | i
CCOc1ccc(NC(=O)CN(C)C(=O)COc2cccc3c2OC(C)(C)C3)cc1OCC | · | · | · | i | · | · | · | · | ·
CCCNC(=O)C1CC(c2ccccc2C(F)(F)F)=NO1 (centres undefined) | · | i | i | i | i | -2.2 | · | · | ·
O=C(/C=C/c1ccccc1)N1c2ccccc2Sc2ccc(C(F)(F)F)cc21 | 0.436 | i | i | i | -9.17* | -14.1 | 26.0%* | i | 35.5%*
CCCCSc1nc(SCC(=O)NCc2ccco2)c2c3c(sc2n1)COC(C)(CC)C3 (centres undefined) | · | i | i | i | i | -21.3 | i | i | i
COc1cccc(NC(=O)Nc2nc(-c3ccc(OC)c(OC)c3)cs2)c1 | · | i | i | i | i | -35.0 | · | · | ·
Cc1ccc(OCC(=O)Nc2cc(NC(=O)COc3ccc(C)c(C)c3)cc(C(=O)O)c2)cc1C | · | i | i | i | i | -4.5 | i | i | i
CC(=O)c1cccc(S(=O)(=O)Nc2ccc3nc(C)sc3c2)c1 | 0.172 | i | i | i | i | -13.7 | · | · | ·
O=C(Nc1ccccc1F)C(=O)Nc1cccc2ccccc12 | · | i | i | i | i | -1.6 | · | · | ·
O=Cc1ccc(-c2cccc([N+](=O)[O-])c2)o1 | -0.514 | i | i | i | i | -6.1 | · | · | ·
COc1ccc(N(CC(=O)NCCSCc2ccccc2C)S(=O)(=O)c2ccccc2)cc1 | · | i | i | i | i | -15.5 | · | · | ·
Cc1[nH]c2ccc(F)cc2c1CCN(Cc1cccnc1)C(=S)Nc1cccc(F)c1 | -0.207 | i | i | i | -9.13* | -6.3 | 41.5%* | i | 44.0%*

Assay outcomes as filed in PubChem.
